Rows were chosen to be rich in hits. Some 12% of all compounds tested hit in one or more screens of this group.
MT stabilizer: microtubule stabilizers in HeLa cells, primary screen, imaging, high-content imaging. HeLa tubulin immunostaining HCS, 24 h; share of cells brighter than vehicle mean+2SD. 200,000 tested, 0.83% active. AID 2205, 2009. % tubulin-high responders, % at 10 µM;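 active means plate Z-score above 3 for both tubulin-high and condensed-nucleus cell shares, with cell loss under 80%, at 10 µM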;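 further: anti alpha tubulin signal scored within the nucleus-defined area of each cell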
L major viab: Leishmania major promastigote growth inhibition, primary screen; Leishmania major promastigotes, resazurin fluorescence viability; inhibition, % at 10 µM; 200,000 tested, 9% active; AID 1063, 2008; in the data active means inhibition above about 50%;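 further: promastigotes grown with compound for 44 hours at 28 °C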
Dynein transport: inhibitors of GR-EGFP nuclear translocation, primary screen, dynein cargo transport inhibitor project, imaging, high-content, 3617.4 mouse cells; test concentration mostly 20 µM; stimulated with dexamethasone, 1 µM; active compounds read low; z-score, hits read low; 220,000 tested, 0.47% active;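 active means plate z-score of nuclear minus cytoplasmic receptor signal below a set negative limit, without overly bright fluorescence or cell loss, cut at about -3.5 in these data, passing the limit was not always enough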;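 further: z-score of nuclear minus cytoplasmic ring GR-EGFP intensity difference per well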
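medium = tetracycline-free induction medium containing charcoal-stripped FBS | probe or stimulus = dexamethasone, 1.0 µM final | timing = 48 h induction, then 1 h compound, then 30 min agonist, 37 °C | detection = automated 10x imaging of fixed Hoechst-stained cells | read-out basis = nuclear versus cytoplasmic GR-EGFP signal, averaged per well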
CHOP inh: inhibitors of CHOP promoter induction, primary screen, cell-based, unfolded protein response, luciferase reporter | CHO-K1 CHOP-promoter luciferase, tunicamycin-induced, 15-18 h | inhibition, % at 10 µM | 220,000 tested, 3.8% active | AID 2732, 2010;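 active means compounds that reduced the stress-induced luciferase reporter signal by more than about 70% of percent inhibition, limit read from the data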
b-catenin transl: modulators of beta-catenin nuclear translocation, primary screen, imaging, HeLa cells, immunofluorescence, high-content. nuclear translocation activity, % at 5 µM. 190,000 tested, 0.3% active. AID 1665, 2009;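 active means nuclear translocation activity above 50% at 5 µM, with a well cell count of 50 or more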;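 further: per-cell ratio of nuclear to cytoplasmic median beta-catenin stain intensity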
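Technique: fluorescence imaging of beta-catenin antibody stain plus DAPI / Material: human HeLa cell line / Incubation: compound treatment 24 h, 37°C, 5% CO2 / Read-out basis: % activation of per-cell nuclear versus cytoplasmic median beta-catenin signal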
Autophagy HCS: autophagy modulators in MEF cells, primary screen, imaging, high-content, MEF GFP-LC3; MEF GFP-LC3 puncta imaging; test concentration mostly 10 µM; calls only at 10 µM (by protocol); 190,000 tested, 0.98% active; AID 463193, 2010;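 active means percentage of spot-positive cells more than 3 SD above its plate mean, without a fluorescence outlier flag or 80% toxicity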
CHOP confirm: retest of CHOP induction inhibitors, confirmation, cell-based | AID 504437, 2011 | inhibition, % at 10 µM | 2,100 tested, 45% active | CHO-CHOP promoter luciferase reporter, tunicamycin-induced, luminescence | shares compounds with CHOP inh;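 active means mean of three repeat readings of reporter signal inhibition above a set limit, cut at about 70% in these data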
Of the large screens only hits and unclear results are named; the others gave an inactive call (follow-up assays come after a bar, where shown).

COc1ccc(NS(=O)(=O)c2ccc(S(=O)(=O)N3CCOCC3)cc2)cc1	none
O=C(COC(=O)c1ccc2c(=O)n3c(nc2c1)CCC3)NC1CCS(=O)(=O)C1 (stereo unspecified)	none
CCCCCCCCCCCCCCCC[n+]1cccc2ccccc21	L major viab 100.4, Dynein transport -5.22, CHOP inh 106.2 | CHOP confirm 119.6
O=[N+]([O-])c1cc(-c2ncccn2)c([N+](=O)[O-])s1	Dynein transport -3.9, CHOP inh 109 | CHOP confirm inactive
Cc1ccc(C(=O)Oc2oc(-c3ccco3)nc2C=Nc2ccccc2)cc1	CHOP inh 102 (no result: b-catenin transl) | CHOP confirm inactive
O=C(O)c1cccc(COc2ccc(CO)cc2Cl)c1	CHOP inh 97 (no result: MT stabilizer, L major viab, Dynein transport, Autophagy HCS) | CHOP confirm 121
N#Cc1c(-c2cccc(Br)c2)cc(-c2cccnc2)nc1N	CHOP inh 104 | CHOP confirm inactive
CCOc1cc(C)c(-c2onc(C(F)(F)F)c2-c2csc(C)n2)c(O)c1	CHOP inh 104.9 | CHOP confirm 72.3
CCCCn1c(/N=C/c2ccc3c(c2)OCO3)nc2ccccc21	CHOP inh 98 (no result: b-catenin transl) | CHOP confirm inactive
Cc1cccc(Oc2ccc(N)cc2)c1	none (no result: b-catenin transl)
CC(=O)Oc1oc(-c2ccccc2)nc1C=Nc1ccccc1	none (no result: b-catenin transl)
N/C(Cc1ccc(Cl)c(Cl)c1)=N\OC(=O)c1ccc(Br)o1	none (no result: MT stabilizer, L major viab, Autophagy HCS)
COc1ccc(OC)c(C=Nc2ccccc2-c2nc3ccccc3[nH]2)c1	none
Cc1cc(=O)oc2cc(OCC(=O)NCCCN3CCOCC3)ccc12	CHOP inh 100 | CHOP confirm inactive
O=C(COC(=O)CCc1ccc(S(=O)(=O)N2CCOCC2)cc1)NCc1ccc(Cl)cc1	none
C=CCn1c(CCNC(=O)c2ccc(Cl)c(Cl)c2)nnc1SCCOc1ccc(OC)cc1	CHOP inh 97 | CHOP confirm 81
Cc1cc(C)cc(NC(=O)/C(C#N)=C/c2cn(CC(=O)NCc3ccco3)c3ccccc23)c1	CHOP inh 106 | CHOP confirm 106
CC(=O)Nc1ccc(NC(=O)C(C)OC(=O)/C=C/c2cn(-c3ccccc3)nc2-c2cccnc2)cc1 (stereo unspecified)	CHOP inh 104 | CHOP confirm inactive
CCN(CC)CCOC(=O)c1ccc(N/C=C(/C#N)c2nc(-c3cccc(OC)c3)cs2)cc1	CHOP inh 104.7 (no result: MT stabilizer, L major viab, Autophagy HCS) | CHOP confirm 79.5
O=C1C=CC(=O)N1c1ccc(OC(F)F)cc1	CHOP inh 107 | CHOP confirm inactive
C=CCn1c(SCC(=O)c2[nH]c(C)c(C(=O)OC)c2C)nc2scc(-c3ccc(OC)c(OC)c3)c2c1=O	CHOP inh 102 | CHOP confirm 120
CC1CN(S(=O)(=O)c2cccc(C(=O)OCC(=O)c3cccs3)c2)CC(C)O1 (stereo unspecified)	none
COc1cc2nc(CN3CCN(S(=O)(=O)c4ccc(Cl)cc4)CC3)[nH]c(=O)c2cc1OC	none
COc1ccc(OC)c(N=c2ssnc2Cl)c1	Dynein transport -4.7, CHOP inh 107 | CHOP confirm inactive
Cc1ccc(C2CC(c3cccc(Cl)c3)n3nc(N)nc3N2)cc1 (stereo unspecified)	none
CCC(c1nnnn1Cc1ccccc1)N1CCN(c2ccccc2)CC1 (stereo unspecified)	none
OC1(c2ccc3c(c2)OCO3)CCN(Cc2ccc(F)cc2)CC1	none (no result: MT stabilizer, L major viab, Autophagy HCS)
Cc1ccc(NC(=O)Cn2nnc(C(=O)Nc3ccc(C)c(C)c3)c2N)cc1	CHOP inh 97 | CHOP confirm inactive
CCCCCCOC(=O)Nc1ccc(S(=O)(=O)Nc2cccc([N+](=O)[O-])c2)cc1	CHOP inh 106 | CHOP confirm 110
COc1cc([C@@H]2c3cc4c(cc3[C@@H](O)[C@@H](CO)[C@@H]2CO)OCO4)cc(OC)c1O[Si](C)(C)C(C)(C)C	CHOP inh 100 (no result: MT stabilizer, L major viab, Autophagy HCS) | CHOP confirm 117
Cc1ccc(-n2c(Cn3nc(C(F)F)cc3C(F)F)n[nH]c2=S)cc1	none
CCOc1ccc(-c2nnn(CC(=O)NCc3ccccc3)n2)cc1	none
Cc1nc(SCC(=O)Nc2ccc(C)c(F)c2)c2oc3ccccc3c2n1	CHOP inh 102 | CHOP confirm 110
CC(=O)N1CCCN(Cc2cn(-c3cc(C)ccc3C)nc2-c2ccccc2)CC1	none
COc1cccc(OCC(=O)O)c1	none
Cc1cccc(Oc2cc(NC(=O)Cn3cnc([N+](=O)[O-])n3)cc([N+](=O)[O-])c2)c1	L major viab 100, CHOP inh 103 | CHOP confirm inactive
Cc1ccc(/C=N/NC(=O)CSCc2ccc(Cl)cc2)cc1	CHOP inh 110 | CHOP confirm 89
O=C(N/N=C/c1ccc([N+](=O)[O-])s1)c1cccc(Br)c1	L major viab 100, CHOP inh 97 | CHOP confirm inactive
CCCCC1=CC2=C(c3ccco3)C(=O)C(C)(OC(=O)c3ccc(OC)cc3)C(=O)C2=CN1Cc1ccc2c(c1)OCO2 (stereo unspecified)	CHOP inh 102 (no result: MT stabilizer, L major viab, Autophagy HCS) | CHOP confirm inactive
COc1ccc(S(=O)(=O)N(C)C)cc1NCC(=O)Nc1ccc(Br)c(C)c1	none
O=C(O)/C=C/c1cccc(OCc2ccccc2)c1	none
O=C(c1ccc2c3c(cccc13)C(=O)N(O)C2=O)N1CCCCC1	CHOP inh 98 | CHOP confirm 109
O=C(CN1C(=O)COc2ccc(S(=O)(=O)N3CCCC3)cc21)NC1CCCCCCC1	none
COc1ccc(Cn2c(C)c(C)c(C#N)c2NC(=O)Nc2ccc(Cl)cc2)cc1	CHOP inh 106 | CHOP confirm 103
Fc1ccc(CSc2ccc(-c3ccco3)nn2)cc1	none
CC(=O)Nc1ccc(C(=O)N(C)C(C(=O)Nc2ccccc2)c2ccccn2)cc1 (stereo unspecified)	none (no result: b-catenin transl)
COc1cc(OC)c(OC)cc1/C=N/Nc1ncnc2c1[nH]c1ccccc12	L major viab 61, CHOP inh 104 | CHOP confirm 72
O=S1(=O)C=C(Sc2nc3cc(Cl)ccc3o2)c2ccccc21	L major viab 80 (no result: CHOP inh) | CHOP confirm 138
CN1C2C=C3C(C#N)=C(N)C(C#N)(C#N)[C@H](c4c(F)cccc4F)[C@H]3C1CC2 (stereo partly specified)	none
CCC(C)Nc1nc(CN2CCOCC2)nc2sc3c(c12)CCC3 (stereo unspecified)	none
O=c1[nH]c(SCc2ccc(F)cc2)nc2c1cnn2-c1ccc(F)cc1	none (no result: CHOP inh, Autophagy HCS)
CCCCC(=O)Nc1ccccc1C(C)C	none
CC(OC(=O)c1nn(C(C)C)c(=O)c2ccccc12)C(=O)Nc1ncc(Cl)cc1Cl (stereo unspecified)	none
